MrgX1 antag: blocks BAM8-22 activation of human MrgX1 receptor | Q96LB2 | MRGX1-HEK293 calcium flux, Fluo-4, BAM8-22 antagonism; active compounds read low | B-score at 10 µM | 310,000 compounds, 1.3% hits | AID 588676;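 active = calcium-response B-score plate-corrected more than 3 library SD below zero, starting fluorescence within 5 deviations, no agonist response on first addition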;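 also: peak minus trough fluorescence over baseline after final BAM8-22 challenge near maximal dose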
Target sequence (Q96LB2 whole entry, looked up): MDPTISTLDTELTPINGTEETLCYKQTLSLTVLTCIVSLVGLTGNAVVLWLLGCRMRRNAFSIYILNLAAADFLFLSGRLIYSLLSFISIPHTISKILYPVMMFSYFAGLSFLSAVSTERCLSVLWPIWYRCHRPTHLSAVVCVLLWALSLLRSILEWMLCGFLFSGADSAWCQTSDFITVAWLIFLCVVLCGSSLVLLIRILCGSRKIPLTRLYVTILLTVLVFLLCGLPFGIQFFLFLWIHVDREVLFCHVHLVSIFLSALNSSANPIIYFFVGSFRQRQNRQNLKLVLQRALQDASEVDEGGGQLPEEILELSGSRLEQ
RGS4 pot: RGS4 potentiation or activation; HEK293 M3R/inducible RGS4, carbachol calcium flux Fluo4; active compounds read low; B-score at 10 µM; 310,000 compounds, 0.92% hits;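 active = B-score of the integrated calcium signal more than 4 SD below the library mean, with starting fluorescence not abnormally high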;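 also: negative B-score means reduced calcium response which marks RGS4 activation or potentiation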
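Detection: kinetic calcium fluorescence imaging with Fluo4-AM dye, 2 µM / Material: HEK293 cells with stable M3R and inducible RGS4 / Schedule: recording 10 s baseline at 1 Hz, 100 s post-agonist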
RGS4 inh: inhibitors of human RGS4. HEK293 M3R/RGS4 inducible, Fluo-4 calcium flux; active compounds read high; triggered by carbachol at its EC20. B-score at 10 µM. 310,000 compounds, 0.45% hits. AID 463165;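 active = B-score, a plate-corrected calcium signal, over three deviations above library mean, with baseline fluorescence within five deviations of library mean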;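 also: RGS4 expression induced by doxycycline in cells with stable M3 receptor; B-score is computed from the integrated fluorescence ratio over baseline after carbachol; higher B-score means a larger calcium signal and so more RGS4 inhibition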
Target sequence (P49798 whole entry, looked up): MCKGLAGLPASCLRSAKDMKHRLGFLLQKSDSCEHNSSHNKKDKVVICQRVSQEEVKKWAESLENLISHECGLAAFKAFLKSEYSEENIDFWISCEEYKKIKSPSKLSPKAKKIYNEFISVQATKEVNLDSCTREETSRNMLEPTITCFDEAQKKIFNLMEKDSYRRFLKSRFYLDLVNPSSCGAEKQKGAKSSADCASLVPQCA
MrgX1 PAM: allosterically activates human MrgX1 receptor signaling. 310,000 compounds, 0.63% hits. B-score at 10 µM. MrgX1-HEK293, Fluo-4 calcium flux, FDSS; active compounds read high. Q96LB2. AID 588675;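 active = plate-corrected calcium response at least 3 library SD above typical, normal starting fluorescence, not activating the receptor alone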;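 also: compound read alongside a low EC10 to EC30 dose of BAM8-22 agonist; peak minus trough fluorescence over baseline measured at the second addition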
MrgX1 agonist: agonists of human MrgX1 receptor | MrgX1-HEK293 cells, Fluo-4 calcium fluorescence, agonist mode; active compounds read high | B-score at 10 µM | 310,000 compounds, 0.44% hits | AID 588627;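 active = calcium response B-score plate-corrected fluorescence ratio at least 3 library SD, with starting fluorescence B-score inside 5 SD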
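times = overnight plating, then 30 min 37 °C plus 30 min room-temperature dye loading | assay system = stable human MrgX1 HEK293 cell line | input = fifteen thousand cells per well | signal = kinetic calcium dye fluorescence, Fluo-4 NW | dosing = compound delivered in addition one of three | read-out = B-scored fluorescence response ratio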
Of the large screens only hits and unclear results are named; the others gave an inactive call. A selection: hits, their analogues and other compounds. The true share with any hit is near 3.5%.

NC(=O)C1CCN(c2ccc3c(c2)S(=O)(=O)c2ccccc2C3=O)CC1	none
CC(C)(C)C(=O)Nc1cc2c3c(c1)CCN3C(=O)CC2	none
CC(C)CCn1c(O)c(N=Nc2ccccn2)c2ccccc21	none
Cc1ccc(-c2cn(-c3ccccc3)c3[n+]2CCCS3)cc1	none
COc1cccc(N/C(SC)=C(/C#N)C(=O)NCc2cccs2)c1	RGS4 pot -7.5
CC(=O)c1ccc(Nc2cc(C)nc3c(C)cccc23)cc1	none
CC(=O)N1CCN(CC(=O)Nc2cc(F)ccc2C)CC1	none
COc1ccc(NC2CCCN(C(=O)CN3CCOC3=O)C2)cc1 (stereo not given)	none
CCOc1ccc(-c2cc(N3C(=O)Nc4ccccc4N3O)n[nH]2)cc1	MrgX1 antag -6.69
O=C(Nc1ccc(Cl)cc1)[C@@H]1[C@@H]2C(=O)N(c3ccc(Cl)cc3)C(=O)[C@@H]2[C@H]2C=CC=NN21	none
O=C(NCC1CCCO1)c1ccc(COc2ccccc2)o1 (stereo not given)	none
CC(C)(C)c1ccc(C(=O)NC(=S)NNC(=O)c2cccs2)cc1	MrgX1 agonist 47
O=C(NNC(=O)c1ccccc1C(F)(F)F)c1csc(N2CCOCC2)n1	none
CCC(C)(C)c1ccc(OCCCC[n+]2ccc(C)cc2)c(C(C)(C)CC)c1	RGS4 pot -9.3
CCOc1ccccc1/C=C/c1onc(C)c1S(=O)(=O)N1CCC(C(=O)NC(C)(C)C)CC1	none
CSc1ccc(CN(C)Cc2cc(=O)oc3c(C)c(C)ccc23)cc1	RGS4 pot -7.17
O=C(c1ccc([N+](=O)[O-])cc1)N(Cc1ccc(Cl)cc1)N1C(=O)CCCC1=O	MrgX1 agonist 54
Cc1cc[n+](-c2[nH]c(=O)sc2/C=N/NC([S-])=Nc2ccccc2)cc1	none
CCN(CC)S(=O)(=O)c1ccc(Cl)c(C(=O)Oc2cccc(-c3cnc4ccccc4n3)c2)c1	RGS4 pot -7.07
Cc1cccn2c(=O)c3cc(C(=O)NCCc4ccccc4)c(=N)n(Cc4ccco4)c3nc12	RGS4 pot -8.6
C1CCCN(CCCCN2CCCCCC2)CC1	none
Cc1ccc(-c2cnn3c(N4CCOCC4)cc(C)nc23)cc1	none
O=C1NC(=S)S/C1=C\c1ccc2ccccc2c1	MrgX1 antag -4.9
COc1cc(/C=N/OCC(=O)Nc2ccc(OC(F)F)cc2)ccc1OCc1ccccc1	RGS4 pot -7
Cc1cc(C)c2oc(C(=O)N(Cc3cccs3)C3CCS(=O)(=O)C3)cc(=O)c2c1 (stereo not given)	none
O=C(CN1CCN(S(=O)(=O)N2CCCCC2)CC1)Nc1ccc(Cl)c(Cl)c1	none
CSCC[C@H](NC(=O)c1cccnc1)c1nnc2ccccn12	none
C/C(Cc1ccccc1)=N\NC(=O)CNC(=O)Cc1ccc(Cl)cc1	none
CCN1CCCC1CNC(=O)c1ccc(Sc2ccc(F)cc2)c([N+](=O)[O-])c1 (stereo not given)	RGS4 pot -9.9
N#CC(=C=[N-])C1=C(C#N)C(c2ccccc2F)C([n+]2ccccc2)C(O)(C2CC2)N1 (stereo not given)	MrgX1 agonist 48
CCN=C1S/C(=C\c2cc(Cl)c(OC)c(OC)c2)C(=O)N1CC	none
C#CCOCCOCCOCCNc1nc(N2CCN(C(=O)CCCCCCCCCCNC(=O)Cn3cc(CCCCCN)nn3)CC2)nc(N2CCN(C(=O)CCCCCCCCCCNC(=O)[C@@H]([C@H](C)O)n3cc(C)nn3)CC2)n1	MrgX1 PAM 11 (no result: RGS4 pot, RGS4 inh)
CCOCCC(=O)Nc1nnc(CCc2ccccc2)s1	none
NN1C(=O)/C(=C2/Sc3ccccc3N2CCCS(=O)(=O)O)SC1=S	none
NC(=S)Cc1ccc(Cl)cc1Cl	none
O=C(NC(=S)Nc1ccc(CN2CCCCC2)cc1)c1cccc(OCc2ccccc2)c1	RGS4 pot -7.5
ONC(=Nc1ccccc1)c1ccc(Cl)cc1	none
Cc1cc(C)c2ccc(=O)n(CC(=O)N/N=C/c3ccccc3Cl)c2n1	none
COn1c2c(c3c4nonc4ccc31)CCCC2	none
O=C(NCCc1c[nH]c2ccccc12)OCCCCOC(=O)NCCc1c[nH]c2ccccc12	none
CCS(=O)(=O)C1=NSC2=NC(=O)/C(=C\c3ccc(OS(=O)(=O)c4ccccc4)c(OC)c3)C(=N)N21	MrgX1 PAM 33.3
CCOC(=O)c1c(NC(=O)C2CC(Cl)=CCC2C(=O)O)sc2c1CCCCC2 (stereo not given)	none
CCN1CCC2(CC1)N=C(c1ccc(F)cc1)C(=S)N2	RGS4 pot -7.41
COc1ccc(S(=O)(=O)N2CCC(C(=O)NCCC(=O)Nc3cccc(Cl)c3)CC2)cc1	none
C#CCOCCOCCOCCNc1nc(N2CCN(C(=O)CCCCCCCCCCNC(=O)[C@H](CO)n3cc(CCCCCN)nn3)CC2)nc(N2CCN(C(=O)CCCCCCCCCCNC(=O)[C@H](CCCN=C(N)N)n3cc(C[C@@H](C)CC)nn3)CC2)n1	MrgX1 agonist 70 (no result: RGS4 pot, RGS4 inh)
CCOC(=O)C1=C(CSc2nc(-c3ccccc3)ccc2C#N)OC(N)=C(C#N)C1c1cccnc1 (stereo not given)	MrgX1 antag -6.1
Cc1sc2nc(CSC(C)C(=O)N(C)CC(=O)Nc3ccccc3C(F)(F)F)[nH]c(=O)c2c1C (stereo not given)	RGS4 pot -7.12
NCC1CC2c3ccccc3C1c1ccccc12 (stereo not given)	none
O=c1c2ccccc2c(/C=N/NS(=O)(=O)c2ccccc2)c(O)n1-c1ccccn1	MrgX1 agonist 52.5
CCOC(=O)C1(Cc2ccc(OC)cc2)CCN(C(=O)CCc2cccnc2)CC1	none
Cc1ncc(CO)c2c1Oc1nc(-c3ccccc3F)nc(SCC(=O)N(C)c3ccccc3)c1C2	none
COc1ccc(/C=C2/C(=N)N3N=C(CC(=O)N4CCCC4)SC3=NC2=O)cc1	MrgX1 agonist 35
CCc1ccc2nc(N(CCCN(C)C)C(=O)c3ccc(S(=O)(=O)N4CCCc5ccccc54)cc3)sc2c1	RGS4 pot -7.3
COc1cccc(Nc2c([N+](=O)[O-])cncc2[N+](=O)[O-])c1	MrgX1 agonist 31
Cc1cc2nc(CO)[nH]c2cc1C	none
COc1c(CC=C(C)C)cc(C2CC(=O)c3c(O)cc(O)cc3O2)c(CC=C(C)C)c1O (stereo not given)	RGS4 pot -7.63
COc1ccc(OC)c(C2=C/C(=C/c3ccccn3)C(=O)O2)c1	RGS4 pot -7.9
CSCC[C@H](NC(=O)N1CCn2c1nc1ccccc12)C(=O)N[C@H](Cc1ccccc1)C(=O)O	MrgX1 antag -7.6
COc1ccc(CN2CCNC(=O)C2CC(=O)NC2CC(C)(C)CC(C)(C)C2)cc1OC (stereo not given)	none
O=c1c2ccccc2c(/C=N/c2nnc(Cc3ccccc3)s2)c(O)n1-c1ccc(Cl)cn1	MrgX1 PAM 16
Cc1ccc(-c2nc3ccccc3[nH]2)cc1NC(=S)NC(=O)c1ccccc1Br	RGS4 pot -7.09
O=C(CSc1nnc(-c2ccc(C(F)(F)F)cn2)o1)Nc1cccc(Cl)c1	none
O=C(NNC(=S)Nc1ccccc1)c1cccs1	none
CCCc1ccc(/C=C2\C(=O)c3ccccc3C(O)=C2C(=O)OCC)cc1	MrgX1 antag -7
COc1cccc(C(=O)Nc2ccc(C(=O)c3ccncc3)cc2)c1	MrgX1 PAM 7.1
